# Laboratory results taken from ChEMBL document CHEMBL1123208, “Quantitative structure-activity relationship of the mutagenicity of substituted N-nitroso-N-benzylmethylamines: possible implications for carcinogenicity” (J Med Chem, 1986).
# Legend:
# [1] = test system: Salmonella typhimurium; assay: compound was tested for mutagenicity against Salmonella tester strain TA 1535 with out hamster S9 mix (3 mg/plate) in cells at dose of 10 ug; type: functional, Salmonella enterica subsp. enterica serovar Typhimurium
# Summary of the method: (§1)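 Plate incorporation assay in S. typhimurium TA 1535 without S9 activation. Compound in Me2SO, 1–1000 µg/plate, duplicate plates, mean revertants/plate; incubated 37 °C for 48 h, colonies hand-counted. Positive if two consecutive doses gave revertants more than twice the concurrent control mean.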
# [2] = test system: Salmonella typhimurium; assay: compound was tested for mutagenicity against Salmonella tester strain TA 1535 with out hamster S9 mix (3 mg/plate) in cells.; type: functional, Salmonella enterica subsp. enterica serovar Typhimurium; summary of the method: as §1
# [3] = test system: Salmonella typhimurium; assay: compound was tested for mutagenicity against Salmonella tester strain TA 1535 with out hamster S9 mix (3 mg/plate) in cells at dose of 1000 ug; type: functional, Salmonella enterica subsp. enterica serovar Typhimurium; summary of the method: as §1
# [4] = test system: Salmonella typhimurium; assay: Mutagenicity against Salmonella tester strain TA 1535 without hamster S9 mix (3 mg/plate) in cells.; type: functional, Salmonella enterica subsp. enterica serovar Typhimurium
# [5] = test system: Salmonella typhimurium; assay: compound was tested for mutagenicity against Salmonella tester strain TA 1535 with out hamster S9 mix (3 mg/plate) in cells at dose of 5 ug; type: functional, Salmonella enterica subsp. enterica serovar Typhimurium; summary of the method: as §1
# [6] = test system: Salmonella typhimurium; assay: compound was tested for mutagenicity against Salmonella tester strain TA 1535 with out hamster S9 mix (3 mg/plate) in cells at dose of 2.5 ug; type: functional, Salmonella enterica subsp. enterica serovar Typhimurium; summary of the method: as §1
# [7] = test system: Salmonella typhimurium; assay: compound was tested for mutagenicity against Salmonella tester strain TA 1535 with hamster S9 mix (3 mg/plate) in cells at dose of 5 ug; type: functional, Salmonella enterica subsp. enterica serovar Typhimurium
# Summary of the method: as §1, with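 “with Aroclor-induced male hamster liver” for “without”, “(3 mg/plate).” for “activation.”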
# [8] = test system: Salmonella typhimurium; assay: compound was tested for mutagenicity against Salmonella tester strain TA 1535 with hamster S9 mix (3 mg/plate) in cells at dose of 500 ug; type: functional, Salmonella enterica subsp. enterica serovar Typhimurium
# Summary of the method: as §1, with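 “with Aroclor-induced male hamster liver” for “without”, “(3 mg/plate).” for “activation.”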
# [9] = test system: Salmonella typhimurium; assay: compound was tested for mutagenicity against Salmonella tester strain TA 1535 with out hamster S9 mix (3 mg/plate) in cells at dose of 250 ug; type: functional, Salmonella enterica subsp. enterica serovar Typhimurium; summary of the method: as §1
# [10] = test system: Salmonella typhimurium; assay: compound was tested for mutagenicity against Salmonella tester strain TA 1535 with hamster S9 mix (3 mg/plate) in cells at dose of 100 ug; type: functional, Salmonella enterica subsp. enterica serovar Typhimurium
# Summary of the method: as §1, with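 “with Aroclor-induced male hamster liver” for “without”, “(3 mg/plate).” for “activation.”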
# [11] = test system: Salmonella typhimurium; assay: compound was tested for mutagenicity against Salmonella tester strain TA 1535 with hamster S9 mix (3 mg/plate) in cells at dose of 10 ug; type: functional, Salmonella enterica subsp. enterica serovar Typhimurium
# Summary of the method: as §1, with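 “with Aroclor-induced male hamster liver” for “without”, “(3 mg/plate).” for “activation.”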
# [12] = test system: Salmonella typhimurium; assay: compound was tested for mutagenicity against Salmonella tester strain TA 1535 with hamster S9 mix (3 mg/plate) in cells. Activity expressed as no. of cells; type: functional, Salmonella enterica subsp. enterica serovar Typhimurium
# Summary of the method: as §1, with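 “with Aroclor-induced male hamster liver” for “without”, “(3 mg/plate).” for “activation.”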
# [13] = test system: Salmonella typhimurium; assay: compound was tested for mutagenicity against Salmonella tester strain TA 1535 with out hamster S9 mix (3 mg/plate) in cells at dose of 100 ug; type: functional, Salmonella enterica subsp. enterica serovar Typhimurium; summary of the method: as §1
# [14] = test system: Salmonella typhimurium; assay: (§2) compound was tested for mutagenicity against Salmonella tester strain TA 1535 with out hamster S9 mix (3 mg/plate) in cells at dose of 50 ug; type: functional, Salmonella enterica subsp. enterica serovar Typhimurium; summary of the method: as §1
# [15] = test system: Salmonella typhimurium; assay: compound was tested for mutagenicity against Salmonella tester strain TA 1535 with hamster S9 mix (3 mg/plate) in cells.; type: functional, Salmonella enterica subsp. enterica serovar Typhimurium
# Summary of the method: as §1, with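 “with Aroclor-induced male hamster liver” for “without”, “(3 mg/plate).” for “activation.”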
# [16] = test system: Salmonella typhimurium; assay: compound was tested for mutagenicity against Salmonella tester strain TA 1535 with out hamster S9 mix (3 mg/plate) in cells at dose of 500 ug; type: functional, Salmonella enterica subsp. enterica serovar Typhimurium; summary of the method: as §1
# [17] = test system: Salmonella typhimurium; assay: compound was tested for mutagenicity against Salmonella tester strain TA 1535 with hamster S9 mix (3 mg/plate) in cells at dose of 1000 ug; type: functional, Salmonella enterica subsp. enterica serovar Typhimurium
# Summary of the method: as §1, with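 “with Aroclor-induced male hamster liver” for “without”, “(3 mg/plate).” for “activation.”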
# [18] = test system: Salmonella typhimurium; assay: compound was tested for mutagenicity against Salmonella tester strain TA 1535 with hamster S9 mix (3 mg/plate) in cells at dose of 250 ug; type: functional, Salmonella enterica subsp. enterica serovar Typhimurium
# Summary of the method: as §1, with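 “with Aroclor-induced male hamster liver” for “without”, “(3 mg/plate).” for “activation.”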
# [19] = test system: Salmonella typhimurium; assay: compound was tested for mutagenicity against Salmonella tester strain TA 1535 with hamster S9 mix (3 mg/plate) in cells at dose of 25 ug; type: functional, Salmonella enterica subsp. enterica serovar Typhimurium
# Summary of the method: as §1, with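 “with Aroclor-induced male hamster liver” for “without”, “(3 mg/plate).” for “activation.”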
# [20] = test system: Salmonella typhimurium; assay: compound was tested for mutagenicity against Salmonella tester strain TA 1535 with hamster S9 mix (3 mg/plate) in cells at dose of 1 ug; type: functional, Salmonella enterica subsp. enterica serovar Typhimurium
# Summary of the method: as §1, with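 “with Aroclor-induced male hamster liver” for “without”, “(3 mg/plate).” for “activation.”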
# [21] = Concentration in nmol/plate to induce 50 revertants/plate.; type: ADME
# Summary of the method: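 Ames plate incorporation, S. typhimurium TA 1535, Aroclor-induced male hamster liver S9; duplicate plates, 10-point range 1–1000 µg/plate; 37 °C, 48 h; revertants counted by hand tally. Potency index: concentration (nmol/plate) inducing 50 revertants/plate, taken from linear portion of dose–response curve.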
# [22] = test system: Salmonella typhimurium; assay: compound was tested for mutagenicity against Salmonella tester strain TA 1535 with hamster S9 mix (3 mg/plate) in cells at dose of 50 ug; type: functional, Salmonella enterica subsp. enterica serovar Typhimurium
# Summary of the method: as §1, with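 “with Aroclor-induced male hamster liver” for “without”, “(3 mg/plate).” for “activation.”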
# [23] = test system: Salmonella typhimurium; assay: compound was tested for mutagenicity against Salmonella tester strain TA 1535 with out hamster S9 mix (3 mg/plate) in cells at dose of 25 ug; type: functional, Salmonella enterica subsp. enterica serovar Typhimurium; summary of the method: as §1
# [24] = test system: Salmonella typhimurium; assay: compound was tested for mutagenicity against Salmonella tester strain TA 1535 with out hamster S9 mix (3 mg/plate) in cells at dose of 1 ug; type: functional, Salmonella enterica subsp. enterica serovar Typhimurium; summary of the method: as §1
# [25] = test system: Salmonella typhimurium; assay: compound was tested for mutagenicity against Salmonella tester strain TA 1535 with hamster S9 mix (3 mg/plate) in cells at dose of 2.5 ug; type: functional, Salmonella enterica subsp. enterica serovar Typhimurium
# Summary of the method: as §1, with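 “with Aroclor-induced male hamster liver” for “without”, “(3 mg/plate).” for “activation.”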
# [26] = test system: Salmonella typhimurium; assay: compound was tested for mutagenicity against Salmonella tester strain TA 1535 with hamster S9 mix (3 mg/plate) in cells at dose of 500 ug
# [27] = test system: Salmonella typhimurium; assay: compound was tested for mutagenicity against Salmonella tester strain TA 1535 with out hamster S9 mix (3 mg/plate) in cells at dose of 500 ug
# [28] = test system: Cricetinae gen. sp.; assay: as §2; type: functional; summary of the method: as §1
smiles,measurement,setting,value
CN(Cc1ccc(Cl)cc1)N=O,No. of revertants per plate,[1],18
same,Activity,[2],19
same,No. of revertants per plate,[3],17
same,Activity,[4],22
same,No. of revertants per plate,[5],14
same,No. of revertants per plate,[6],16
same,No. of revertants per plate,[7],21
same,No. of revertants per plate,[8],166
same,No. of revertants per plate,[9],19
same,No. of revertants per plate,[10],136
same,No. of revertants per plate,[11],24
same,Activity,[12],23
same,No. of revertants per plate,[13],19
same,No. of revertants per plate,[14],19
same,Activity,[15],22
same,No. of revertants per plate,[16],24
same,No. of revertants per plate,[17],192
same,No. of revertants per plate,[18],221
same,No. of revertants per plate,[19],42
same,No. of revertants per plate,[20],18
same,Log 1/C,[21],-1.933
same,No. of revertants per plate,[22],77
same,No. of revertants per plate,[23],21
same,No. of revertants per plate,[24],17
same,No. of revertants per plate,[25],19
CN(Cc1cccc(Cl)c1)N=O,No. of revertants per plate,[26],215
same,Activity,[4],17
same,Log 1/C,[21],-1.512
same,No. of revertants per plate,[27],15
CN(Cc1ccc(C#N)cc1)N=O,No. of revertants per plate,[26],180
same,Activity,[4],15
same,Log 1/C,[21],-2.78
same,No. of revertants per plate,[27],12
CN(Cc1cccc(Br)c1)N=O,No. of revertants per plate,[26],223
same,Activity,[4],11
same,Log 1/C,[21],-1.552
same,No. of revertants per plate,[27],11
CN(Cc1ccccc1)N=O,No. of revertants per plate,[26],60
same,Activity,[4],19
same,No. of revertants per plate,[28],14
same,Log 1/C,[21],-3.416
same,No. of revertants per plate,[27],17
CN(Cc1cccc(C#N)c1)N=O,No. of revertants per plate,[26],185
same,Activity,[4],14
same,Log 1/C,[21],-2.139
same,No. of revertants per plate,[27],3053
CN(Cc1cccc(C(F)(F)F)c1)N=O,No. of revertants per plate,[26],127
same,Activity,[4],21
same,Log 1/C,[21],-1.961
same,No. of revertants per plate,[27],18
CN(Cc1cccc([N+](=O)[O-])c1)N=O,Log 1/C,[21],-1.796
CN(Cc1ccc(F)cc1)N=O,No. of revertants per plate,[1],17
same,Activity,[2],8
same,No. of revertants per plate,[3],15
same,Activity,[4],15
same,No. of revertants per plate,[5],21
same,No. of revertants per plate,[6],8
same,No. of revertants per plate,[7],21
same,No. of revertants per plate,[8],94
same,No. of revertants per plate,[9],11
same,No. of revertants per plate,[10],71
same,No. of revertants per plate,[11],22
same,Activity,[12],19
same,No. of revertants per plate,[13],22
same,No. of revertants per plate,[14],16
same,Activity,[15],24
same,No. of revertants per plate,[16],19
same,No. of revertants per plate,[17],126
same,No. of revertants per plate,[18],71
same,No. of revertants per plate,[19],27
same,No. of revertants per plate,[20],15
same,Log 1/C,[21],-2.969
same,No. of revertants per plate,[22],39
same,No. of revertants per plate,[23],20
same,No. of revertants per plate,[24],18
same,No. of revertants per plate,[25],15
CN(Cc1ccc(C(=O)O)cc1)N=O,No. of revertants per plate,[26],15
same,Activity,[4],13
same,No. of revertants per plate,[27],21
CN(Cc1ccc([N+](=O)[O-])cc1)N=O,No. of revertants per plate,[26],176
same,Activity,[4],19
same,Log 1/C,[21],-2.202
same,No. of revertants per plate,[27],23
CN(Cc1ccc(Br)cc1)N=O,No. of revertants per plate,[1],18
same,Activity,[2],14
same,No. of revertants per plate,[3],15
same,Activity,[4],12
same,No. of revertants per plate,[5],21
same,No. of revertants per plate,[6],13
same,No. of revertants per plate,[7],15
same,No. of revertants per plate,[8],183
same,No. of revertants per plate,[9],11
same,No. of revertants per plate,[10],64
same,No. of revertants per plate,[11],14
same,Activity,[12],17
same,No. of revertants per plate,[13],16
same,No. of revertants per plate,[14],10
same,Activity,[15],13
same,No. of revertants per plate,[16],13
same,No. of revertants per plate,[17],201
same,No. of revertants per plate,[18],155
same,No. of revertants per plate,[19],21
same,No. of revertants per plate,[20],12
same,Log 1/C,[21],-1.998
same,No. of revertants per plate,[22],32
same,No. of revertants per plate,[23],14
same,No. of revertants per plate,[24],14
same,No. of revertants per plate,[25],12
COc1ccc(CN(C)N=O)cc1,No. of revertants per plate,[26],24
same,Activity,[4],12
same,No. of revertants per plate,[27],15
COc1cccc(CN(C)N=O)c1,No. of revertants per plate,[26],145
same,Activity,[4],25
same,Log,[21],-1.886 (degrees C)-1
same,No. of revertants per plate,[27],18
Cc1cccc(CN(C)N=O)c1,No. of revertants per plate,[26],106
same,Activity,[4],16
same,Log 1/C,[21],-3.039
same,No. of revertants per plate,[27],14
COC(=O)c1ccc(CN(C)N=O)cc1,No. of revertants per plate,[26],18
same,Activity,[4],14
same,No. of revertants per plate,[27],15
